Key:
[1] = molecular target: Macrophage metalloelastase (Homo sapiens, UniProt P39900); assay: Inhibition of recombinant human MMP12 using Mca-Lys-Pro-Leu-Gly-Leu-Dap(Dnp)-Ala-Arg-NH2 as substrate preincubated for 3 hrs followed by substrate addition and measured every 10 secs for 15 mins by fluorescence assay
Procedure, shortened: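 Inhibitor at seven concentrations, 3 h at 25 °C; 2 µM final substrate. Fluorescence read at ex 325/em 400 nm. Done in triplicate. IC50 fitted as vi/v0 = 1/(1+[I]/IC50).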

[2] = molecular target: Matrix metalloproteinase-9 (Homo sapiens, UniProt P14780); assay: Inhibition of recombinant human MMP9 using Mca-Lys-Pro-Leu-Gly-Leu-Dap(Dnp)-Ala-Arg-NH2 as substrate preincubated for 3 hrs followed by substrate addition and measured every 10 secs for 15 mins by fluorescence assay
Chain of Matrix metalloproteinase-9 (P14780 whole entry): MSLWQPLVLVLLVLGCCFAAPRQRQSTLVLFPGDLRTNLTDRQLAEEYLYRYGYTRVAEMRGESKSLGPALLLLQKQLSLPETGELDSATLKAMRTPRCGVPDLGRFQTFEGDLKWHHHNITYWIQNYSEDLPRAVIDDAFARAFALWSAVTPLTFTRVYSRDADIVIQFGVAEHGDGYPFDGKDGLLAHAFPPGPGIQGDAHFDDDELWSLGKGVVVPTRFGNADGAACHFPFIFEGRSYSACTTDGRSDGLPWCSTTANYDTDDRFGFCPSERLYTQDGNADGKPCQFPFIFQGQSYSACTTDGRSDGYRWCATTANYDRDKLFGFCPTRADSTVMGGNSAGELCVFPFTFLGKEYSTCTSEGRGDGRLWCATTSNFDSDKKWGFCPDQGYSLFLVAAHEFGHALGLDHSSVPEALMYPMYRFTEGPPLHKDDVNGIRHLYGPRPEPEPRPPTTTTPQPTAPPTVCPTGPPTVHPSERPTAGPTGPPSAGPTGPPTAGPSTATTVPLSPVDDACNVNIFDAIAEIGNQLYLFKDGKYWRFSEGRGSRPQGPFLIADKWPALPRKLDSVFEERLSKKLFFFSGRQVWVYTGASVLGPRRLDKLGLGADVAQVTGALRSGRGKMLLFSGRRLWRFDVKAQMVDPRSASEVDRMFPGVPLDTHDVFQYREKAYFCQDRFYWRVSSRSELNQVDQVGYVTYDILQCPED
Procedure, shortened: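 Pro-enzyme activated just before use with 1 mM APMA for 1 h at 37 °C; 1.3 nM final enzyme. Inhibitor at seven concentrations, 3 h at 25 °C; 2 µM final substrate. Fluorescence read at ex 325/em 400 nm. Done in triplicate. IC50 fitted as vi/v0 = 1/(1+[I]/IC50).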

[3] = Solubility in water; type: physicochemical

Chain of Macrophage metalloelastase (P39900 whole entry): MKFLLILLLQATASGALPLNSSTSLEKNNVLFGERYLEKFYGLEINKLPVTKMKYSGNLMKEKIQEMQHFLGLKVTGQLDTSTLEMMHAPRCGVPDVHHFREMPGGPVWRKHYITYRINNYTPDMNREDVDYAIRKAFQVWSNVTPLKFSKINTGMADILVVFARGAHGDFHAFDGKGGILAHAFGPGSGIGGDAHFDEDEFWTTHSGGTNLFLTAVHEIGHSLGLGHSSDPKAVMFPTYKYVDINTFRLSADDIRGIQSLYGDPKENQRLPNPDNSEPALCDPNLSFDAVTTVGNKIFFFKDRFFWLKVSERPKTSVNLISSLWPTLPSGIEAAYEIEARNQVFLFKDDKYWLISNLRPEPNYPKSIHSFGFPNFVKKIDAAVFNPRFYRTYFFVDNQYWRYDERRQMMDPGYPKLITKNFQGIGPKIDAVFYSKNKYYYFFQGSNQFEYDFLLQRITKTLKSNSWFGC

Row | Compound | IC50 [1] [nM] | IC50 [2] [nM] | solubility [3] [mM]
1 | CC(C)[C@H](C(=O)O)N([C@@H]1O[C@H](CO)[C@@H](O)[C@H](O)[C@H]1O)S(=O)(=O)c1ccc(-c2ccccc2)cc1 | 1300 | > 50000 | –
2 | CO[C@@H]1O[C@H](CNC(=S)NCCN([C@@H](C(=O)O)C(C)C)S(=O)(=O)c2ccc(-c3ccccc3)cc2)[C@@H](O)[C@H](O)[C@H]1O | 65 | 520 | –
3 | CC(C)[C@H](C(=O)O)N(CCNC(=S)N[C@@H]1O[C@H](CO)[C@@H](O)[C@H](O)[C@H]1O)S(=O)(=O)c1ccc(-c2ccccc2)cc1 | 98 | 1120 | –
4 | CC(=O)N[C@@H]1[C@@H](O)[C@H](O)[C@@H](CO)O[C@H]1NC(=S)NCCN([C@@H](C(=O)O)C(C)C)S(=O)(=O)c1ccc(-c2ccccc2)cc1 | 40 | 5400 | > 5
5 | CO[C@@H]1O[C@H](CN([C@@H](C(=O)O)C(C)C)S(=O)(=O)c2ccc(-c3ccccc3)cc2)[C@@H](O)[C@H](O)[C@H]1O | 51 | 2200 | –
6 | CC(=O)N[C@@H]1[C@@H](OC(C)=O)[C@H](OC(C)=O)[C@@H](COC(C)=O)O[C@H]1NC(=S)NCCN([C@@H](C(=O)O)C(C)C)S(=O)(=O)c1ccc(-c2ccccc2)cc1 | 18 | 1200 | –
7 | CC(=O)N[C@@H]1[C@@H](O)[C@H](O)[C@@H](CO)O[C@H]1N([C@@H](C(=O)O)C(C)C)S(=O)(=O)c1ccc(-c2ccccc2)cc1 | 9200 | – | –
8 | CO[C@@H]1O[C@H](CN([C@@H](C(=O)O)C(C)C)S(=O)(=O)c2ccc(-c3ccccc3)cc2)C(O)[C@H](O)C1NC(C)=O (single isomer, unassigned) | 41 | 890 | –

Now from value to compound:

Row | IC50 [1] [nM] | IC50 [2] [nM] | solubility [3] [mM] | Compound
9 | 40000 | – | – | CC(=O)N[C@@H]1[C@@H](OC(C)=O)[C@H](OC(C)=O)[C@@H](COC(C)=O)O[C@H]1N([C@@H](C(=O)O)C(C)C)S(=O)(=O)c1ccc(-c2ccccc2)cc1
10 | 9600 | – | – | CC(=O)OC[C@H]1O[C@@H](N([C@@H](C(=O)O)C(C)C)S(=O)(=O)c2ccc(-c3ccccc3)cc2)[C@H](OC(C)=O)[C@@H](OC(C)=O)[C@@H]1OC(C)=O
11 | 19 | 880 | – | CC(=O)OC[C@H]1O[C@@H](NC(=S)NCCN([C@@H](C(=O)O)C(C)C)S(=O)(=O)c2ccc(-c3ccccc3)cc2)[C@H](OC(C)=O)[C@@H](OC(C)=O)[C@@H]1OC(C)=O
12 | 83 | 1240 | – | CO[C@@H]1O[C@H](CN([C@@H](C(=O)O)C(C)C)S(=O)(=O)c2ccc(-c3ccccc3)cc2)[C@@H](OC(C)=O)[C@H](OC(C)=O)[C@H]1NC(C)=O
13 | 20 | 32 | – | CO[C@@H]1O[C@H](CNC(=S)NCCN([C@@H](C(=O)O)C(C)C)S(=O)(=O)c2ccc(-c3ccccc3)cc2)[C@@H](OC(C)=O)[C@H](OC(C)=O)[C@H]1OC(C)=O
14 | 84 | 2600 | – | CO[C@@H]1O[C@H](CN([C@@H](C(=O)O)C(C)C)S(=O)(=O)c2ccc(-c3ccccc3)cc2)[C@@H](OC(C)=O)[C@H](OC(C)=O)[C@H]1OC(C)=O
